The values that follow come from ChEMBL document CHEMBL1154388.

Experiment [1] has as its target T1, Metabotropic glutamate receptor 5 (Rattus norvegicus, UniProt P31424). In words: Antagonist activity at rat mGluR5 expressed in HEK293 cells by calcium mobilization assay. In kind it is functional, cell-based. The procedure, abridged: (§1)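 Rat mGluR5 in HEK293A cells and rat mGluR1 in BHK cells were loaded with a Ca²⁺-sensitive fluorescent dye and washed. Compound was added 3 s after baseline and incubated for 140 s.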
For orientation: A change in cytosolic calcium serves as a functional read-out for many receptors and channels.

Experiment [2] has as its target Metabotropic glutamate receptor 5 (Rattus norvegicus) (UniProt P31424). Put plainly: Positive allosteric modulator activity at rat mGluR5 receptor expressed in HEK293 cells assessed as potentiation of glutamate-induced response at 30 uM relative to glutamate. Type of experiment: cell-based. The procedure, abridged: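 In mGluR5-expressing HEK293A cells in the calcium mobilization assay, response amplitude with test compound present is expressed as a percentage of the maximal response to glutamate. Values are the average of n≥3.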

Experiment [3] shares this target. Put plainly: (§2) Positive allosteric modulator activity at rat mGluR5 receptor expressed in HEK293 cells assessed as potentiation of glutamate-induced response. In kind it is cell-based.
Experiment [4] concerns the target T1, Metabotropic glutamate receptor 5. The experiment is described as §2. Type of experiment: cell-based.
Experiment [5] shares this target. Put plainly: Displacement of [3H]3methoxy-5-(pyridin-2-ylethynyl)pyridine from rat mGluR5. Background: Loss of bound radioactivity is the signal in a displacement assay; it reports binding, not function.
Experiment [6] deals with Metabotropic glutamate receptor 1 (Rattus norvegicus, UniProt P23385). In words: Antagonist activity at rat mGluR1 expressed in BHK cells by calcium mobilization assay. In kind it is functional, cell-based. The procedure, abridged: as §1
Metabotropic glutamate receptor 1, sequence (P23385 whole entry): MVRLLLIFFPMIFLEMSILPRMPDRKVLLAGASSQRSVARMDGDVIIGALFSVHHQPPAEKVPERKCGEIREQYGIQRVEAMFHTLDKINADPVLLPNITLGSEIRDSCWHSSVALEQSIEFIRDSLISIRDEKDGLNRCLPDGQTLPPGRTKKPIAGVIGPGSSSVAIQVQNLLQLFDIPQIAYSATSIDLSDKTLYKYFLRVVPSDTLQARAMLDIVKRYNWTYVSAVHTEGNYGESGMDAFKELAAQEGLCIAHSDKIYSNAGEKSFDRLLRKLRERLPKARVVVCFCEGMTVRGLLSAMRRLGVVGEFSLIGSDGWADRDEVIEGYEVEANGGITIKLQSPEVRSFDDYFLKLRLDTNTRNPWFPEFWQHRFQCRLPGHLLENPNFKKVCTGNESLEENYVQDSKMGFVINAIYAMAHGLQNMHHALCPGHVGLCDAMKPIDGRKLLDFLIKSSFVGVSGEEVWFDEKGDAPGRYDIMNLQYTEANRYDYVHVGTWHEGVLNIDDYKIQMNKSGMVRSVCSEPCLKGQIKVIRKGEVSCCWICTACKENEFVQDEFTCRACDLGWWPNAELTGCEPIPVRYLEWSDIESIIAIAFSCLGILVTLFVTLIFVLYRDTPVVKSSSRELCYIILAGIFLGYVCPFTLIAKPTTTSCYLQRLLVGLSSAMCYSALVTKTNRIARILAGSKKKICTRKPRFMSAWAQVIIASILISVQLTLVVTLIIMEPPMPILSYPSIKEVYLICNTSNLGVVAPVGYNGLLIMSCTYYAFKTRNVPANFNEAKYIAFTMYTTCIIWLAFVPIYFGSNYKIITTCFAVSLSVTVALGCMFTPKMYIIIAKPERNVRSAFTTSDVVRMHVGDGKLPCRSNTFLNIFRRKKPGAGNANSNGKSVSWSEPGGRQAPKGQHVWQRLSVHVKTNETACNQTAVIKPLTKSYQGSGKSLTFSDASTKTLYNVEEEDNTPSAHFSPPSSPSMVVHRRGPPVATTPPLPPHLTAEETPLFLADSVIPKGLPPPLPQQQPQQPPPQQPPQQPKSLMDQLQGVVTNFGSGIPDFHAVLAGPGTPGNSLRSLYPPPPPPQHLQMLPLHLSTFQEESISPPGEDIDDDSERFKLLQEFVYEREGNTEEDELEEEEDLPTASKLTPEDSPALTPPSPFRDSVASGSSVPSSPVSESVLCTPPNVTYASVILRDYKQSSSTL

Metabotropic glutamate receptor 5 (Rattus norvegicus), sequence (P31424 21-1203 limits assumed): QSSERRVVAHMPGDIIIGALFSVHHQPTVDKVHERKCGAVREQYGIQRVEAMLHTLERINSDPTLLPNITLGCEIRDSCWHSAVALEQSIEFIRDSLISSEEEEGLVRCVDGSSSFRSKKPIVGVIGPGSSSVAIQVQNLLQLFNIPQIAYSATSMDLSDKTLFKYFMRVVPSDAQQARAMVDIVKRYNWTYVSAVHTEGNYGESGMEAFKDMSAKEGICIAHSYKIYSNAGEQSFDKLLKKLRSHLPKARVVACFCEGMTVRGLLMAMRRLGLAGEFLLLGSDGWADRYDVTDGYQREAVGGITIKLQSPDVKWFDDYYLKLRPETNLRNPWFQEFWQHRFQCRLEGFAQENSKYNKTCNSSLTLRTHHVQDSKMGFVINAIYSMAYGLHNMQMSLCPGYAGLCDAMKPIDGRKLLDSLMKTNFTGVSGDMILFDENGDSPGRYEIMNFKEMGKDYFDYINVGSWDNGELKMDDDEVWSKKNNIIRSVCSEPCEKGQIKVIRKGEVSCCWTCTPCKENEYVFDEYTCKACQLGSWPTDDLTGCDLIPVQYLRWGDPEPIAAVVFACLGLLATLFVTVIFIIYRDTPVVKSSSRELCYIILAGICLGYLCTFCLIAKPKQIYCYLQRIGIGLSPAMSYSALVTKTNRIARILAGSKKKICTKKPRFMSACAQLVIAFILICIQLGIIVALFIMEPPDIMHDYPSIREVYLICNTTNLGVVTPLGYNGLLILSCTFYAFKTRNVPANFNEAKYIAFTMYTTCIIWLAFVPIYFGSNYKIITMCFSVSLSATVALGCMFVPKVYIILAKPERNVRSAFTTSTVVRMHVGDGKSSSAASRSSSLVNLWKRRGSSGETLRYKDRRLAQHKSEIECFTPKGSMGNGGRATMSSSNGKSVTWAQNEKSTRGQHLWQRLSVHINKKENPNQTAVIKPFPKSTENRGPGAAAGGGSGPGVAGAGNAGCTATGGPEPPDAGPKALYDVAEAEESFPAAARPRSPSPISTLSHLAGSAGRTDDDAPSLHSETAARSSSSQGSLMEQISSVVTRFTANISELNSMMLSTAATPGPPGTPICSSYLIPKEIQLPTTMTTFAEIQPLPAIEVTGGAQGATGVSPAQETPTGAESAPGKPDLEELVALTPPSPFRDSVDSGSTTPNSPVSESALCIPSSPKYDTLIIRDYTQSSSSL
T1 sequence (P31424 whole entry): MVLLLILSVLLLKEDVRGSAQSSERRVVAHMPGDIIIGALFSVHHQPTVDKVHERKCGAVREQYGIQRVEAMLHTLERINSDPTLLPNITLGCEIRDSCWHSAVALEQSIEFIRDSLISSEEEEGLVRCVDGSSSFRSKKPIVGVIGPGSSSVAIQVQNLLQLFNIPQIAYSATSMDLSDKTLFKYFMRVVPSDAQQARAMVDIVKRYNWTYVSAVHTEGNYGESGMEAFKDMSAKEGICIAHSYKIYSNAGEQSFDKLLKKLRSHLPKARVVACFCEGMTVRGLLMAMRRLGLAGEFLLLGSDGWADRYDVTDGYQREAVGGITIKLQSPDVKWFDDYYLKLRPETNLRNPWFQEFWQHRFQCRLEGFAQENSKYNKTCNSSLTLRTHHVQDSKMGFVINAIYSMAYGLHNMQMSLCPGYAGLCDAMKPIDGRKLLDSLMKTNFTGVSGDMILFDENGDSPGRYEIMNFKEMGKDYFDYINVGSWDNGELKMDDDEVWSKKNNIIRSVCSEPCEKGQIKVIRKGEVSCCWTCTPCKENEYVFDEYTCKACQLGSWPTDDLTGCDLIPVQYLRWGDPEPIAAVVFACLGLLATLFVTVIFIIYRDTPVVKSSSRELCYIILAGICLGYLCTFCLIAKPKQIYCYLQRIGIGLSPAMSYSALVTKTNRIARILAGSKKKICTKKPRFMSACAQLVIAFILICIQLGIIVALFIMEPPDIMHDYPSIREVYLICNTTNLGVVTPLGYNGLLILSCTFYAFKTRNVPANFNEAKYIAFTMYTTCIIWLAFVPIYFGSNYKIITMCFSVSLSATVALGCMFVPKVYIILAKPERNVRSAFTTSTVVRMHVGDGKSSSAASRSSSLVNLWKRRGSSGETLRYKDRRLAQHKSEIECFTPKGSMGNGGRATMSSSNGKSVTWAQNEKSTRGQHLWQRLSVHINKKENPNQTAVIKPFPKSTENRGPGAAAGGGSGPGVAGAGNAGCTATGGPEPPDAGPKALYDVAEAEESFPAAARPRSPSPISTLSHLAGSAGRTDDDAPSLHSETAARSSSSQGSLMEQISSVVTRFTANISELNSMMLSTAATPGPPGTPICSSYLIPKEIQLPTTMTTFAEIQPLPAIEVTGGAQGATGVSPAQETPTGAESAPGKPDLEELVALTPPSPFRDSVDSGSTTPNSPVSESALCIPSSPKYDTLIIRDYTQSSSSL

Take `Clc1cccc(Nc2ncnc3ccc(Cl)cc23)c1`: the IC50 in experiment [1] was determined as 0.13 µM. Besides, the Activity in experiment [2] is 2.8%.

In the case of `Fc1ccc2ncnc(Nc3ccccc3)c2c1`, the IC50 in experiment [1] is above 10 µM. For the same molecule, the Activity in experiment [2] worked out at 58%.

Take `COc1ccc2ncnc(Nc3cccc(Cl)c3)c2c1`: the concentration for half-maximal inhibition (IC50) in experiment [1] is 1.51 µM. Moreover, in experiment [2], the Activity was 13%.

For `Fc1ccc2ncnc(Nc3ccc(F)c(Cl)c3)c2c1`, the 50% inhibitory concentration (IC50) in experiment [1] was above 10 µM.

As for `N#Cc1ccc2ncnc(Nc3cccc(Cl)c3)c2c1`, the half-maximal inhibitory concentration (IC50) in experiment [1] was above 10 µM. Also, in experiment [2], the Activity was determined as 35%.

On to `Brc1cccc(Oc2ncnc3ccc(Br)cc23)c1`, for which, in experiment [1], the half-maximal inhibitory concentration (IC50) is above 10 µM. The Activity in experiment [2] was 49%.

In the case of `Clc1ccc2ncnc(Sc3cccc(Br)c3)c2c1`, the concentration for half-maximal inhibition (IC50) in experiment [1] is above 30 µM.

With `CCc1cccc(Nc2ncnc3ccc(F)cc23)c1`, the Activity in experiment [3] amounted to 52%. In addition, the concentration giving a half-maximal response (EC50) in experiment [4] was above 10 µM.

Take `Fc1ccc2ncnc(Nc3cccc(Cl)c3F)c2c1`: the concentration for half-maximal inhibition (IC50) in experiment [1] is 3.72 µM. For the same molecule, the Activity in experiment [2] amounted to 5.2%.

With `Fc1ccc2ncnc(Nc3cccc(Cl)c3)c2c1`, in experiment [1], the concentration for half-maximal inhibition (IC50) is 0.311 µM. In addition, the Activity in experiment [2] came to 0.9%.

Turning to `O=[N+]([O-])c1ccc2ncnc(Nc3cccc(Cl)c3)c2c1`, in experiment [1], the half-inhibitory concentration (IC50) came to 0.274 µM. Moreover, the Activity in experiment [2] stood at 2.4%.

As to `Clc1ccc(CCNc2ncnc3ccc(Cl)cc23)cc1`, in experiment [1], the half-maximal inhibitory concentration (IC50) is above 30 µM.

Consider `FC(F)(F)c1cccc(Nc2ncnc3ccc(Br)cc23)c1`, for which the IC50 in experiment [1] stood at 1.72 µM. Further, the Activity in experiment [2] was found to be 3.2%.

Take `CN(c1cccc(Br)c1)c1ncnc2ccc(Br)cc12`: in experiment [1], the IC50 is above 30 µM.

As to `COc1cccc(Nc2ncnc3ccc(Br)cc23)c1`, the IC50 in experiment [1] is above 10 µM. In experiment [2], the Activity was 34%.

As for `Brc1cccc(Sc2ncnc3ccc(Br)cc23)c1`, the concentration for half-maximal inhibition (IC50) in experiment [1] is above 30 µM.

Take `Brc1ccc2ncnc(Nc3ccccc3)c2c1`: the IC50 in experiment [1] is above 10 µM. For the same molecule, in experiment [2], the Activity was 42%.

Turning to `Clc1ccc2nccc(Nc3cccc(Br)c3)c2c1`, in experiment [1], the IC50 was above 30 µM.

On to `Clc1cccc(Nc2ncnc3ccc(Br)cc23)c1`, for which the 50% inhibitory concentration (IC50) came to 0.256 µM in experiment [1] and 398 nM in experiment [6]. Further, in experiment [2], the Activity stood at 1.5%. This molecule registered a Ki in experiment [5] of 116 nM.

For the molecule `Clc1ccc2ncnc(NCCc3ccccc3Cl)c2c1`, the concentration for half-maximal inhibition (IC50) in experiment [1] is above 30 µM.

Turning to `N#Cc1cccc(Nc2ncnc3ccc(F)cc23)c1`, the 50% inhibitory concentration (IC50) in experiment [1] came out at 1.37 µM. Also, the Activity in experiment [2] came to 3.5%.

Regarding `Clc1ccc2ncnc(Oc3cccc(Br)c3)c2c1`, in experiment [1], the IC50 was found to be 6.57 µM. In experiment [2], the Activity came to 14%.

As for `Clc1cccc(CCNc2ncnc3ccc(Cl)cc23)c1`, the concentration for half-maximal inhibition (IC50) in experiment [1] is above 30 µM.

Take `Brc1cccc(Nc2ncnc3ccc(Br)cc23)c1`: the IC50 in experiment [1] stood at 0.174 µM. For the same molecule, the Activity in experiment [2] was 2.5%.

Take `Clc1cccc(CNc2ncnc3ccc(Cl)cc23)c1`: the IC50 in experiment [1] was above 30 µM.

For the molecule `Cc1cccc(Nc2ncnc3ccc(Br)cc23)c1`, the concentration for half-maximal inhibition (IC50) in experiment [1] came to 0.246 µM. For the same molecule, the Activity in experiment [2] came to 1.2%.

As for `Clc1ccc2ncnc(NCc3ccccc3Cl)c2c1`, the IC50 in experiment [1] was above 30 µM.

As to `Clc1ccc2ncnc(NCCc3ccccc3)c2c1`, the IC50 in experiment [1] is above 10 µM. Moreover, in experiment [2], the Activity is 59%.

On to `COc1cccc(Nc2ncnc3ccc(F)cc23)c1`, for which, in experiment [1], the concentration for half-maximal inhibition (IC50) is above 10 µM. Further, the Activity in experiment [2] worked out at 50%.

For `Brc1cccc(Nc2nccc3ccc(Br)cc23)c1`, the concentration for half-maximal inhibition (IC50) in experiment [1] was found to be 4.33 µM. In addition, the Activity in experiment [2] is 5.4%.

In the case of `Clc1ccc2ncnc(Nc3cccc(Br)c3)c2c1`, the half-inhibitory concentration (IC50) in experiment [1] stood at 0.124 µM; in experiment [6], 955 nM. Further, the Activity in experiment [2] worked out at 1.2%. The Ki in experiment [5] is 249 nM.

Consider `Fc1ccc2ncnc(Nc3cccc(C(F)(F)F)c3)c2c1`, for which the IC50 in experiment [1] is above 10 µM. For the same molecule, the Activity in experiment [2] worked out at 32%.

Regarding `Clc1ccc2ncnc(NCc3ccccc3)c2c1`, in experiment [1], the IC50 was above 30 µM.

As for `Clc1ccc(CNc2ncnc3ccc(Cl)cc23)cc1`, the concentration for half-maximal inhibition (IC50) in experiment [1] is above 30 µM.

In the case of `Clc1ccc2ncnc(Nc3ccccc3)c2c1`, the IC50 in experiment [1] is above 10 µM. The Activity in experiment [2] was 31%.

Take `Fc1ccc2ncnc(Nc3cccc(Br)c3)c2c1`: the IC50 turned out to be 0.096 µM in experiment [1] and 713 nM in experiment [6]. Further, the Activity in experiment [2] came out at 0.6%. The affinity in experiment [5] corresponds to a Ki of 736 nM.

Regarding `Cc1cccc(Nc2ncnc3ccc(F)cc23)c1`, the IC50 in experiment [1] was found to be 1.35 µM. For the same molecule, the Activity in experiment [2] was determined as 3.5%.

On to `CN(c1cccc(Br)c1)c1ncnc2ccc(Cl)cc12`, for which the concentration for half-maximal inhibition (IC50) in experiment [1] was above 30 µM.

As for `Fc1cccc(Nc2ncnc3ccc(Br)cc23)c1`, the IC50 in experiment [1] was 1.97 µM. For the same molecule, in experiment [2], the Activity was determined as 8.8%.

On to `Fc1cc(Cl)cc(Nc2ncnc3ccc(F)cc23)c1`, for which the IC50 in experiment [1] is above 10 µM. Also, in experiment [2], the Activity was 56%.

Broadly, the IC50 is the point on the concentration scale where inhibition reaches its midpoint. The term EC50 denotes the concentration giving half of the maximal effect. One may read the Ki as the dissociation constant of the complex between target and ligand, obtained from inhibition or displacement.
